The source made the active and inactive calls. The rule behind the calls is not given here.
Columns and labels:
T-24 [1] = assay: Cytotoxicity against human T24 cells after 72 hrs by neutral red dye assay; assay type: functional, cell-based; conditions: T-24, 72 h
Method in brief: (§1)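 Human tumour cells were grown as monolayers with 10% FBS and penicillin/streptomycin at 37 °C in 5% CO2 (HT-29 and T-24 in McCoy's, MDA-MB-231 in Leibovitz). They were exposed to compound in DMSO (≤0.5% v/v final) at screening concentrations of 20 and 100 μM for 72 h and read by neutral red uptake. Survival is relative to cells given DMSO only, in triplicate.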

HT-29 [2] = assay: Cytotoxicity against human HT-29 cells after 72 hrs by neutral red dye assay; assay type: functional, cell-based; conditions: HT-29, 72 h; method in brief: as §1
MDA-MB-231 [3] = assay: Cytotoxicity against human MDA-MB-231 cells after 72 hrs by neutral red dye assay; assay type: functional, cell-based; conditions: MDA-MB-231, 72 h; method in brief: as §1
T-24 [4] = assay: Induction of apoptosis in human T24 cells assessed as DNA fragmentation after 48 hrs by ELISA relative to control; assay type: functional
Method in brief: (§2)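 DNA fragmentation was measured with the Cell Death Detection ELISA Plus kit after treatment of cultured tumour cells. The signal is expressed relative to untreated control cultures, which are set to 1.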

HT-29 [5] = assay: Induction of apoptosis in human HT-29 cells assessed as DNA fragmentation after 48 hrs by ELISA relative to control; assay type: functional; method in brief: as §2
MDA-MB-231 [6] = assay: Induction of apoptosis in human MDA-MB-231 cells assessed as DNA fragmentation after 24 hrs by ELISA relative to control; assay type: functional; method in brief: as §2
[7] = Cytotoxicity against human CRL8799 cells assessed as cell survival at 20 to 100 uM after 72 hrs by neutral red dye assay; assay type: cell-based; conditions: read-out: Survival
Method in brief: (§3)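 The non-tumoral lines were grown with 10% FBS plus penicillin/streptomycin, as monolayers at 37 °C in 5% CO2: CRL-8799 in MEG medium and CRL-11233 in BEGM. Compounds in DMSO (≤0.5% v/v final) were applied for 72 h. Survival was read by neutral red uptake against 0.5% DMSO solvent-treated controls, as the mean of triplicates.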

[8] = Cytotoxicity against human CRL11233 cells assessed as cell survival at 20 to 100 uM after 72 hrs by neutral red dye assay; assay type: cell-based; conditions: read-out: Survival; method in brief: as §3
T-24 [9] = assay: Cytotoxicity against human T24 cells assessed as cell survival at 100 uM after 72 hrs by neutral red dye assay; assay type: functional; conditions: T-24, 72 h, read-out: Survival
Method in brief: (§4)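 HT-29 and T-24 cells were grown in McCoy's medium and MDA-MB-231 in Leibovitz, each with 10% FBS plus penicillin/streptomycin, as monolayers at 37 °C in 5% CO2. Compounds in DMSO (≤0.5% v/v final) were applied for 72 h. Survival was read by neutral red uptake against 0.5% DMSO-treated cells, as the mean of triplicates.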

HT-29 [10] = assay: Cytotoxicity against human HT-29 cells assessed as cell survival at 100 uM after 72 hrs by neutral red dye assay; assay type: functional; conditions: HT-29, 72 h, read-out: Survival; method in brief: as §4
MDA-MB-231 [11] = assay: Cytotoxicity against human MDA-MB-231 cells assessed as cell survival at 100 uM after 72 hrs by neutral red dye assay; assay type: functional; conditions: MDA-MB-231, 72 h, read-out: Survival; method in brief: as §4
T-24 [12] = assay: Induction of apoptosis in human T24 cells assessed as DNA fragmentation after 48 hrs by ELISA relative to camptothecin; assay type: functional
HT-29 [13] = assay: Induction of apoptosis in human HT-29 cells assessed as DNA fragmentation after 48 hrs by ELISA relative to camptothecin; assay type: functional
T-24 [14] = assay: Cytotoxicity against human T24 cells after 48 hrs by neutral red dye assay; assay type: functional, cell-based
HT-29 [15] = assay: Cytotoxicity against human HT-29 cells after 48 hrs by neutral red dye assay; assay type: functional, cell-based
MDA-MB-231 [16] = assay: Cytotoxicity against human MDA-MB-231 cells after 48 hrs by neutral red dye assay; assay type: functional, cell-based

`c1ccc(CNc2ccnc(NCc3ccccc3)n2)cc1` showed an IC50 (T-24 [1]) of 6.1 µM, an IC50 (HT-29 [2]) of 17.2 µM and an IC50 (MDA-MB-231 [3]) of 1900 nM. The “fold change (FC)” value (T-24 [4]) was 6, the “fold change (FC)” value (HT-29 [5]) was 7.4 and the Activity (MDA-MB-231 [6]) was “inactive”. It also gave a viability at 72 h, up to 100 µM [7] of 22%, a viability at 72 h, up to 100 µM [8] of 0% and a viability at 100 µM (T-24 [9]) of under 45%. The viability at 100 µM (HT-29 [10]) was under 45%, the viability at 100 µM (MDA-MB-231 [11]) was under 45% and the “fold change (FC)” value (T-24 [12]) was 2.3. For the same compound, the “fold change (FC)” value (HT-29 [13]) was 2.3.

With `c1ccc(CCNc2nc(NCCc3ccccn3)c3cccnc3n2)nc1` the IC50 (T-24 [14]) was “Not Active”, the IC50 (HT-29 [15]) was “Not Active” and the IC50 (MDA-MB-231 [16]) was “Not Active”.

For `CC(C)Sc1nc(NCCCO)c2cccnc2n1`, the Activity (HT-29 [5]) was “inactive”, the Activity (MDA-MB-231 [6]) was “inactive” and the IC50 (T-24 [14]) was “Not Active”. The IC50 (HT-29 [15]) was “Not Active” and the IC50 (MDA-MB-231 [16]) was “Not Active”.

In the case of `OCCCCNc1nc(NCCCCO)c2cccnc2n1`, the IC50 (T-24 [14]) is reported as “Not Active”, the IC50 (HT-29 [15]) is reported as “Not Active” and the IC50 (MDA-MB-231 [16]) is reported as “Not Active”.

For `CCSc1nc(NCCCCCO)c2cccnc2n1`, the IC50 (T-24 [14]) was “Not Active”, the IC50 (HT-29 [15]) was “Not Active” and the IC50 (MDA-MB-231 [16]) was “Not Active”.

With `CCCCCSc1nc(NCCCC)c2cccnc2n1` the IC50 (T-24 [14]) was “Not Active”, the IC50 (HT-29 [15]) was “Not Active” and the IC50 (MDA-MB-231 [16]) was “Not Active”.

In the case of `c1ccc(CCCCNc2ccnc(NCCCCc3ccccc3)n2)cc1`, the IC50 (T-24 [14]) is reported as “Not Active”, the IC50 (HT-29 [15]) is reported as “Not Active” and the IC50 (MDA-MB-231 [16]) is reported as “Not Active”.

With `OCCCNc1nc(NCCCO)c2cccnc2n1` the IC50 (T-24 [14]) was “Not Active”, the IC50 (HT-29 [15]) was “Not Active” and the IC50 (MDA-MB-231 [16]) was “Not Active”.

With `CCSc1nc(NCCCO)c2cccnc2n1` the IC50 (T-24 [14]) was “Not Active”, the IC50 (HT-29 [15]) was “Not Active” and the IC50 (MDA-MB-231 [16]) was “Not Active”.

For `CCCCCNc1nc(SCCCCC)nc2ncccc12`, the Activity (HT-29 [5]) was “inactive”, the IC50 (T-24 [14]) was “Not Active” and the IC50 (HT-29 [15]) was “Not Active”. For the same compound, the IC50 (MDA-MB-231 [16]) was “Not Active”.

In the case of `CCSc1nc(NCCCCO)c2cccnc2n1`, the IC50 (T-24 [14]) is reported as “Not Active”, the IC50 (HT-29 [15]) is reported as “Not Active” and the IC50 (MDA-MB-231 [16]) is reported as “Not Active”.

— ChEMBL document CHEMBL1821616, “New insights into the structural requirements for pro-apoptotic agents based on 2,4-diaminoquinazoline, 2,4-diaminopyrido[2,3-d]pyrimidine and 2,4-diaminopyrimidine derivatives” (Eur J Med Chem, 2011)
